Measured values published in ChEMBL document CHEMBL1821588, “Synthesis and in vivo evaluation of [O-methyl-11C] N-[3,5-dichloro-2-(methoxy)phenyl]-4-(methoxy)-3-(1-piperazinyl)benzenesulfonamide as an imaging probe for 5-HT6 receptors” (Bioorg Med Chem, 2011).

How the values were obtained:
[1] = Drug uptake in baboon parahippocampal gyrus at 5 mCi, iv measured during 90 mins; type: ADME, organism-based; details: papio anubis, in vivo, 1.5 h
Method in brief: (§1)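 Fasted baboon immobilized with ketamine (10 mg/kg, im), then anesthetized with 1.5–2.0% isoflurane by endotracheal tube and kept at 37 °C. A 10 min transmission scan preceded tracer. Tracer given as 5 ± 1 mCi iv bolus (S.A. 2300 ± 250 Ci/mmol). Emission collected 90 min in 3-D mode on HR+ PET. Arterial samples (30 over 90 min) gave the input function.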

[2] = Metabolic stability in baboon plasma assessed as unchanged radioligand at 12 mins by HPLC; type: ADME, cell-free; details: papio anubis, read-out: Stability
Method in brief: (§2)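 Arterial blood sampled at 2, 6, 12, 30, 60 and 90 min post-injection and spun; 0.5 ml plasma mixed with 0.7 ml acetonitrile, vortexed, centrifuged 14,000 rpm 4 min. Supernatant run on reverse-phase ODS HPLC (acetonitrile/0.1 M ammonium formate 35:65, 2 ml/min) with radioactivity detection. Parent percentage corrected for background and decay; QC tracer sample injected at start and end.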

[3] = Metabolic stability in baboon plasma assessed as unchanged radioligand at 4 mins by HPLC; type: ADME, cell-free; details: papio anubis, read-out: Stability
[4] = Drug uptake in baboon striatum at 5 mCi, iv measured during 90 mins; type: ADME, organism-based; details: papio anubis, in vivo, 1.5 h; method in brief: as §1
[5] = Metabolic stability in baboon plasma assessed as unchanged radioligand at 60 mins by HPLC; type: ADME, cell-free; details: papio anubis, read-out: Stability; method in brief: as §2
[6] = Fraction unbound in human plasma by HPLC; type: ADME, cell-free
[7] = Drug uptake in baboon prefrontal cortex at 5 mCi, iv measured during 90 mins; type: ADME, organism-based; details: papio anubis, in vivo, 1.5 h; method in brief: as §1
[8] = Metabolic stability in baboon plasma assessed as unchanged radioligand at 30 mins by HPLC; type: ADME, cell-free; details: papio anubis, read-out: Stability; method in brief: as §2
[9] = Drug uptake in baboon anterior cingulate at 5 mCi, iv measured during 90 mins; type: ADME, organism-based; details: papio anubis, in vivo, 1.5 h; method in brief: as §1
[10] = Drug uptake in baboon amygdala at 5 mCi, iv measured during 90 mins; type: ADME, organism-based; details: papio anubis, in vivo, 1.5 h; method in brief: as §1
[11] = Metabolic stability in baboon plasma assessed as unchanged radioligand at 2 mins by HPLC; type: ADME, cell-free; details: papio anubis, read-out: Stability; method in brief: as §2
[12] = Drug uptake in baboon cerebellum at 5 mCi, iv measured during 90 mins; type: ADME, organism-based; details: papio anubis, in vivo, 1.5 h; method in brief: as §1
[13] = Drug uptake in baboon temporal cortex at 5 mCi, iv measured during 90 mins; type: ADME, organism-based; details: papio anubis, in vivo, 1.5 h; method in brief: as §1
[14] = Metabolic stability in baboon plasma assessed as unchanged radioligand at 90 mins by HPLC; type: ADME, cell-free; details: papio anubis, read-out: Stability; method in brief: as §2
[15] = Fraction unbound in baboon plasma by HPLC; type: ADME, cell-free; details: papio anubis
[16] = Drug uptake in baboon hippocampus at 5 mCi, iv measured during 90 mins; type: ADME, organism-based; details: papio anubis, in vivo, 1.5 h; method in brief: as §1
[17] = Drug uptake in baboon pareital cortex at 5 mCi, iv measured during 90 mins; type: ADME, organism-based; details: papio anubis, in vivo, 1.5 h; method in brief: as §1

With `COc1ccc(S(=O)(=O)Nc2cc(Cl)cc(Cl)c2O[11CH3])cc1N1CCNCC1` the Drug uptake [1] was “Active”, the remaining at 0.2 h [2] was 71% and the remaining at 4 min [3] was 94%. For the same molecule, the Drug uptake [4] was “Not Active”, the remaining at 1 h [5] was 32% and the fraction unbound [6] was 0.01. For the same molecule, the Drug uptake [7] was “Not Active”, the remaining at 0.5 h [8] was 45% and the Drug uptake [9] was “Not Active”. The Drug uptake [10] was “Active”, the remaining at 2 min [11] was 99% and the Drug uptake [12] was “Not Active”. For the same molecule, the Drug uptake [13] was “Active”, the remaining at 1.5 h [14] was 27% and the fraction unbound [15] was 0.05. The Drug uptake [16] was “Active” and the Drug uptake [17] was “Active”.
